# KLK5 inh – inhibitors of human kallikrein 5; Q9Y337; recombinant hK5, fluorogenic AMC substrate cleavage; inhibition, % at 5 µM; 210,000 compounds, 0.59% hits;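 active = inhibition of 40% or more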;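 also: 0% = enzyme controls without compound and 100% = no-enzyme blanks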
# Target sequence (Q9Y337 67-293 limits assumed): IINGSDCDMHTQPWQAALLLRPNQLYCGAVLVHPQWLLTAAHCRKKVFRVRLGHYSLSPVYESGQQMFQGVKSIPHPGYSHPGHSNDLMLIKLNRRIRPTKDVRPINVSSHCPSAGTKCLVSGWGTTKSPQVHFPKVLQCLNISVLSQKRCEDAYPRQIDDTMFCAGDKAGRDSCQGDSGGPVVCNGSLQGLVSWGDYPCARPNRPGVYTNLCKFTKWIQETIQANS
# Fh CTSL1 inh – cathepsin L1 inhibition, PFM18AAP counter-screen; AID 1906; recombinant F. hepatica cathepsin L1, Z-Leu-Arg-MCA fluorescence; 300,000 compounds, 0.49% hits; inhibition, % at 5.96 µM;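 active = inhibition above the mean of all tested compounds plus 3 SD, set per screening campaign, cut at about 17% in these data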;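 also: 0% = plate median of test compound wells and 100% = 1 µM Z-Phe-Ala-diazomethylketone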
# FXIa inh 1536 – factor XIa (human) inhibition. P03951. purified FXIa, Boc-Glu-Ala-Arg-AMC fluorogenic substrate. inhibition, % at 5 µM. 220,000 compounds, 0.14% hits;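 active = inhibition of at least 40%; inactive = inhibition below 40%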;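 also: fluorescence of freed AMC excited at 355 nm; 0% = enzyme without compound and 100% = no enzyme blank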
# Rce1 inhib – blocks yeast Ras-converting enzyme; yeast membranes, quenched prenylated peptide cleavage fluorescence; Q03530; 290,000 compounds, 0.27% hits; calls only; AID 2563;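 active = fall in fluorescence gain of 50% or more versus controls, with final raw signal at or below 3038400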;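 also: plate controls were neutral control wells for no effect and wells lacking membranes for full effect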
# Thrombin inh – blocks human thrombin protease activity; AID 1046; inhibition, % at 5 µM; alpha-thrombin, Boc-VPR-AMC fluorogenic substrate cleavage; 220,000 compounds, 0.26% hits;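 active = inhibition at or above 40%; inactive = inhibition below 40%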;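 also: 0% = enzyme with no compound and 100% = wells without enzyme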
#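 Material: human alpha-thrombin protein. Incubation: reaction at ambient temperature. Technique: fluorescence of released AMC, ex 355 nm, em 460 nm. Control set: no-compound enzyme wells and no-enzyme blanks. Also added: Boc-VPR-AMC substrate, 15 µM final. Buffer or medium: pH 7.5 Tris (50 mM) with NaCl 150 mM, Tween 20 0.05%.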
# FXIIa inh – blocks human coagulation factor XIIa protease activity; purified FXIIa, Boc-QGR-AMC fluorogenic substrate, 2 h; P00748; 220,000 compounds, 0.3% hits; inhibition, % at 5 µM; in the data active = inhibition above about 40%;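 also: 0% = enzyme with no compound and 100% = blank without enzyme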
# Starred values were filed as active, the others as inactive; i = inactive; · = no result given; + = active, no number. Hits are enriched below; roughly 1.4% of the tested compounds scored in any of these assays.
SMILES,KLK5 inh,Fh CTSL1 inh,FXIa inh 1536,Rce1 inhib,Thrombin inh,FXIIa inh
CCCCc1cc(=O)oc2cc(OCC(=O)N3CCC(C(=O)O)(c4ccccc4)CC3)ccc12,·,20.3*,·,i,·,·
O=C1c2cccc3cccc(c23)C(=O)N1c1ccncc1,-7.2,-0.3,8.7,·,6.7,18.2
COc1ccc(Cl)cc1NS(=O)(=O)c1c(C)[nH]c(=O)[nH]c1=O,·,·,·,i,·,·
O=C(CNCc1ccccn1)Nc1cc(C(F)(F)F)ccc1N1CCOCC1,38.5,-3.1,29.6,i,9.2,41.3*
CCSc1nnc(NC(=O)c2ccco2)s1,32.8,5.7,9.4,i,43.8*,-1.2
Clc1cccc(Cl)c1Cn1cnc2c(NCc3ccco3)ncnc21,61.2*,6.7,2.7,i,14.2,-6.1
Cc1cccc(CSC2=NCCN2C(=O)c2ccco2)c1,-20.9,0.3,5.8,i,-7.8,19.1
COc1ccc(S(=O)(=O)NCCC(C)C)cc1OC,121.0*,1.0,4.0,i,10.2,17.6
COC(=O)c1c(NC(=O)CCS(=O)(=O)c2ccccc2)sc2c1CCN(C)C2,·,-9.4,·,i,·,·
O=C1c2cccc3cccc(c23)C(=O)N1c1ccccn1,47.3*,4.1,33.6,i,6.2,29.1
CCCN(CCC)C(=O)CC(c1ccc(F)cc1)c1ccco1 (stereo unspecified),-15.2,57.3*,-8.4,i,2.6,-4.7
CCCCC/C=C\C/C=C\C/C=C\CCCCC(=O)O,·,33.6*,·,·,·,·
O=C(Cn1c(CO)nc2ccccc21)Nc1cc(C(F)(F)F)ccc1N1CCOCC1,-20.2,0.2,-7.6,i,4.4,13.4
Cc1ccc(S(=O)(=O)N2CCC3(CC2)OCCN3S(=O)(=O)c2c(C)cc(C)cc2C)cc1,·,0.2,·,i,·,·
CCOc1cc(N2CCOCC2)c(OCC)cc1NC(=O)COC(=O)c1cc(C)oc1C,-17.9,40.8*,-3.0,i,-3.6,6.4
Cn1c(SCC(=O)N2CCc3ccccc3C2)nnc1-c1cccs1,42.6*,-3.1,18.6,i,18.3,21.7
Cc1ccccc1NC(=O)CC1S/C(=N/c2nccs2)N(C)C1=O (stereo unspecified),-20.6,-1.7,-11.1,i,-10.6,3.4
CCOC(=O)C1(Cc2cccc(OC)c2)CCCN(C(=O)CSC)C1 (stereo unspecified),·,4.2,·,i,·,·
COc1ccc(N=CC2=C(Nc3ccc(OC)cc3)c3c(C)nn(-c4ccccn4)c3CC2)cc1,·,6.8,·,·,·,·
NC(=O)c1nsc(C(=O)N(CC(=O)NC2CCCC2)c2cccc(C(F)(F)F)c2)c1N,·,20.4*,·,i,·,·
Cc1cccnc1NC(=O)CN1C(=O)c2ccccc2S1(=O)=O,·,-2.7,·,i,·,·
CC1CCCCC1N1CN=C(Nc2nc3ccccc3s2)NC1 (stereo unspecified),-3.2,1.4,6.8,i,3.7,15.1
Cc1c(NC(=O)COC(=O)C2=COCCO2)cccc1[N+](=O)[O-],·,-2.4,·,i,·,·
Cc1ccc(OCC(O)CN2CC3(C)CC2CC(C)(C)C3)cc1 (stereo unspecified),-6.9,0.5,-0.9,i,-7.4,7.1
Nc1nnc(SCC(=O)Nc2ccccc2)s1,-2.6,0.6,9.3,i,-2.3,3.2
SMILES,KLK5 inh,Fh CTSL1 inh,FXIa inh 1536,Rce1 inhib,Thrombin inh,FXIIa inh
COc1cc(/C=C2/C(=O)NN(c3cccc(C)c3)C2=O)ccc1OC(=O)c1ccco1,60.2*,-0.3,19.1,i,5.8,11.6
CCCn1c(NCc2cccs2)nc2ccccc21,56.1*,-2.6,8.9,i,16.8,24.2
C/C(Cc1ccccc1)=N\NC(=O)CNC(=O)/C=C\c1ccccc1,112.6*,2.8,50.8*,i,10.1,23.9
CCOC(=O)c1cccc(NC(=O)CCS(=O)(=O)c2ccc(Br)s2)c1,20.9,-0.8,-5.6,i,5.8,6.8
CCOc1ccccc1C(=O)N/N=C/c1coc2ccc(Cl)cc2c1=O,·,·,·,i,·,·
Cc1cc(C)cc(OCC(=O)Nc2ccc3c(c2)C(=O)c2ccccc2C3=O)c1,-33.3,0.3,-0.6,i,-10.1,-0.3
Cc1c(-c2ccccc2)c(=O)oc2cc(O)ccc12,·,-0.7,·,i,·,·
Cc1cc(F)ccc1S(=O)(=O)Nc1ncnc2sc3c(c12)CCC3,11.2,-1.5,41.1*,i,1.6,23.3
Cc1nnc(SC(C)C(=O)Nc2ccc3ccccc3c2)[nH]c1=O (stereo unspecified),·,-3.0,·,i,·,·

# High-throughput results: PubChem, several laboratories
